Data taken from ChEMBL document CHEMBL1155308, “Metallo-beta-lactamase inhibitory activity of phthalic acid derivatives” (Bioorg Med Chem Lett, 2009).

Experiment: Inhibition of carbapenems-resistant Pseudomonas aeruginosa MSC15369 metallo-beta-lactamase IMP-1 expressed in Escherichia coli after 20 mins by spectrophotometry
Method in brief: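 IMP-1 purified from cell extracts by Ni-NTA; 1.0 nM enzyme in 50 mM HEPES pH 7.5 with 100 µM ZnSO4 and 20 µg/ml BSA, preincubated with inhibitor 20 min at room temperature; nitrocefin substrate, initial velocity read at 490 nm; IC50 determined.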

| SMILES | IC50 |
| --- | --- |
| O=C(O)c1cccc(-c2cccc(O)c2)c1C(=O)O | 1.75 µM |
| O=C(O)c1cccc(-c2ccc(O)cc2)c1C(=O)O | 1.55 µM |
| O=C(O)c1cccc(CCCO)c1C(=O)O | 13.2 µM |
| CC(C)(C)c1ccc(C(=O)O)c(C(=O)O)c1 | > 300 µM |
| Cc1cccc(C(=O)O)c1C(=O)O | 160 µM |
| O=C(O)c1cccc(-c2ccccc2)c1C(=O)O | 0.968 µM |
| O=C(O)c1cccc(-c2ccccc2O)c1C(=O)O | 2.44 µM |
| O=C(O)c1cccc(-c2cccc(C(=O)O)c2C(=O)O)c1 | 17.9 µM |
| CCCCc1ccc(C(=O)O)c(C(=O)O)c1C | 16 µM |
| CCCCc1ccc(C(=O)O)c(C(=O)O)c1 | 243 µM |
| Cc1ccc(C(=O)O)c(C(=O)O)c1 | > 300 µM |
| O=C(O)c1ccc(-c2ccccc2)cc1C(=O)O | > 300 µM |
| O=C(O)c1ccc(-c2cccc(C(=O)O)c2C(=O)O)cc1 | 2.25 µM |
| O=C(O)c1ccccc1-c1cccc(C(=O)O)c1C(=O)O | 207 µM |
| O=C(O)c1ccccc1C(=O)O [PHTHALIC ACID] | > 100 µM |
